Data from ChEMBL document CHEMBL1135761, “Discovery of further pyrrolidine trans-lactams as inhibitors of human neutrophil elastase (HNE) with potential as development candidates and the crystal structure of HNE complexed with an inhibitor (GW475151)” (J Med Chem, 2002).

What was measured:
[1] = Pharmacokinetic parameter Varea in dog was reported in Cassette dosage; assay type: ADME, organism-based, Canis lupus familiaris; conditions: in vivo, read-out: Varea
Outline: (§1)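 Dog cassette: the set of compounds was given intravenously into the femoral vein to a beagle dog at 0.2 mg/kg body weight per compound. Jugular blood was sampled from 5 min to 24 h postdose. Plasma was prepared by solid phase extraction, then analysed by HPLC with single ion monitoring MS using 0.1% formic acid in water:methanol (70:30).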

[2] = Half life time in dog was reported in cassette dosage; assay type: ADME, organism-based, Canis lupus familiaris; conditions: in vivo; outline: as §1
[3] = Pharmacokinetic parameter clearance in dog was reported in Cassette dosage; assay type: ADME, organism-based, Canis lupus familiaris; conditions: plasma, read-out: Clp; outline: as §1
[4] = pharmacokinetic parameter volume of distribution (Vd) was reported in dog after intravenous administration; assay type: ADME, organism-based, Canis lupus familiaris; conditions: in vivo, read-out: Vd area
[5] = Oral bioavailability in dog; assay type: ADME, organism-based, Canis lupus familiaris; conditions: in vivo
[6] = Oral bioavailability in rat; assay type: ADME, organism-based; conditions: in vivo
Outline: (§2)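 Rats were dosed with the hydrochloride salt at 2 mg/kg intravenously and orally. Plasma pharmacokinetic parameters were derived from each route, and F was taken from the oral versus intravenous exposure. Some rat data were normalized from a 2.4 to a 2 mg/kg dose.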

[7] = Pharmacokinetic parameter Tmax was reported in dog after oral administration; assay type: ADME, organism-based, Canis lupus familiaris; conditions: in vivo
[8] = pharmacokinetic parameter volume of distribution (Vd) was reported in rat after intravenous administration; assay type: ADME, organism-based; conditions: in vivo, read-out: Vd area; outline: as §2
Canis familiaris [9] = assay: pharmacokinetic parameter area under the curve (AUC) was reported in dog after intravenous administration; assay type: ADME, organism-based, Canis lupus familiaris; conditions: in vivo
Canis familiaris [10] = assay: pharmacokinetic parameter area under the curve (AUC) was reported in dog after oral administration; assay type: ADME, organism-based, Canis lupus familiaris; conditions: in vivo
Rattus norvegicus [11] = assay: pharmacokinetic parameter area under the curve (AUC) was reported in rat after intravenous administration; assay type: ADME, organism-based; conditions: in vivo; outline: as §2
Rattus norvegicus [12] = assay: pharmacokinetic parameter area under the curve (AUC) was reported in rat after oral administration; assay type: ADME, organism-based; conditions: in vivo; outline: as §2
[13] = half life was reported in dog after intravenous administration; assay type: ADME, organism-based, Canis lupus familiaris; conditions: in vivo
[14] = half life was reported in dog after oral administration; assay type: ADME, organism-based, Canis lupus familiaris; conditions: in vivo
[15] = half life was reported in rat after intravenous administration; assay type: ADME, organism-based; conditions: in vivo; outline: as §2
[16] = half life was reported in rat after oral administration; assay type: ADME, organism-based; conditions: in vivo; outline: as §2
[17] = Pharmacokinetic parameter Cmax was reported after in dog oral administration; assay type: ADME, organism-based, Canis lupus familiaris; design: route oral; conditions: in vivo
[18] = Pharmacokinetic parameter Cmax was reported after in rat oral administration; assay type: ADME, organism-based; design: route oral; conditions: in vivo; outline: as §2
[19] = Pharmacokinetic parameter Tmax was reported in rat after oral administration; assay type: ADME, organism-based; conditions: in vivo; outline: as §2
Cathepsin G = biological target: T1, Cathepsin G (Homo sapiens, UniProt P08311); assay: The compound was evaluated for its inhibitory activity against cathepsin G using selectivity assay
T1 sequence (P08311 whole entry): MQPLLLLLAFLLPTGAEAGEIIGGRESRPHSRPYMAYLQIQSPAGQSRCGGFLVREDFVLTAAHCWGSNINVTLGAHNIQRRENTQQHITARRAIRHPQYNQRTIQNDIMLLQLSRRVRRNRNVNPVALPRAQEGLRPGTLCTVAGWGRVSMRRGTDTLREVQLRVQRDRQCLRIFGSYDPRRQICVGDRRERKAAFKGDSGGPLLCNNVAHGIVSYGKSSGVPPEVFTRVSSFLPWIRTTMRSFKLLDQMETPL

Chymotrypsinogen A = Chymotrypsinogen A (Bos taurus, UniProt P00766); assay: The compound was evaluated for its inhibitory activity against Chymotrypsinogen using selectivity assay
Outline: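 Selectivity counter-screen against chymotrypsin, run essentially per an earlier published protocol; inhibitor preincubated with enzyme for 15 min before activity read-out.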

Serine protease 1 = Serine protease 1 (Homo sapiens, UniProt P07477); assay: The compound was evaluated for its inhibitory activity against trypsin using selectivity assay
Sequence of Serine protease 1 (P07477 whole entry): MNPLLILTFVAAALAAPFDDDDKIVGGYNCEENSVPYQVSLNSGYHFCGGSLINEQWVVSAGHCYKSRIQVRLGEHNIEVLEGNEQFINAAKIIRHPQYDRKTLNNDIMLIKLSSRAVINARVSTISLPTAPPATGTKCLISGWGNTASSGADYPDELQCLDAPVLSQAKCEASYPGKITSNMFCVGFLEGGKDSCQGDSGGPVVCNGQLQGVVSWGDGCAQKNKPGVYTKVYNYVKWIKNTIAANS

[20] = Pharmacokinetic parameter Tmax was reported in rat after intravenous administration; assay type: ADME, organism-based; conditions: in vivo; outline: as §2
[21] = biological target: T2, Neutrophil elastase (Homo sapiens) (UniProt P08246); conditions: Canis lupus familiaris; 2 mg/kg
T2 sequence (whole entry): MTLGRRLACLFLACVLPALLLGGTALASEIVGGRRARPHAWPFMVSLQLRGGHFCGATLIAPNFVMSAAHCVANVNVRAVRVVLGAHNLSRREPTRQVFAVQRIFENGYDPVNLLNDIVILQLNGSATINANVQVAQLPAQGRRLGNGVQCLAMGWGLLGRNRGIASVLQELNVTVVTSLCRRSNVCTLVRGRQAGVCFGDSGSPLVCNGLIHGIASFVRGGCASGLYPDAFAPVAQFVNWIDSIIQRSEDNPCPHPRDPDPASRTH

[22] = biological target: T2, Neutrophil elastase (Homo sapiens); conditions: Canis lupus familiaris; Blood; 2 mg/kg
[23] = biological target: T2, Neutrophil elastase (Homo sapiens)
[24] = Pharmacokinetic parameter Varea in dog was reported in Discrete dosage; assay type: ADME, organism-based, Canis lupus familiaris; conditions: in vivo, read-out: Varea
[25] = Half life time in dog was reported in Discrete dosage; assay type: ADME, organism-based, Canis lupus familiaris; conditions: in vivo
[26] = Pharmacokinetic parameter clearance in dog was reported in Discrete dosage; assay type: ADME, organism-based, Canis lupus familiaris; conditions: plasma, read-out: Clp
[27] = Pharmacokinetic parameter Tmax was reported in dog after intravenous administration; assay type: ADME, organism-based, Canis lupus familiaris; conditions: in vivo
[28] = biological target: T2, Neutrophil elastase (Homo sapiens); conditions: Canis lupus familiaris; Blood; 2 mg/kg; remark: listed apart in the source

Vd [1]	half-life [2]	clearance [3]	Vd [4]	bioavailability [5]	bioavailability [6]	Tmax [7]	Vd [8]	AUC (Canis familiaris [9])	AUC (Canis familiaris [10])	AUC (Rattus norvegicus [11])	AUC (Rattus norvegicus [12])	half-life [13]	half-life [14]	half-life [15]	half-life [16]	Cmax [17]	Vd [24]	half-life [25]	clearance [26]	SMILES	other results
4.8 L/kg	60 min	53 mL/min/kg																		CC(C)C1C(=O)N(S(C)(=O)=O)C2CCN(C(=O)c3csc(CN4CCCC4)n3)C12 (stereo unspecified)	
			1.9 L/kg	120%	43%	15 min	5 L/kg	220 ng·h/mL	147 ng·h/mL	148 ng·h/mL	64 ng·h/mL	24 min	24 min	18 min	24 min	205 ng/mL				CC(C)[C@@H]1C(=O)N(S(C)(=O)=O)[C@@H]2CCN(C(=O)c3cnc(CNC4CC4)cn3)[C@H]21.Cl	Cmax [18]: 135 ng/mL; Tmax [19]: 15 min; IC50 (Cathepsin G): > 100 µM; IC50 (Chymotrypsinogen A): 0.54 µM; IC50 (Serine protease 1): > 100 µM; Tmax [20]: 1.8 min; inhibition [21]: 92%; inhibition [22]: 99%; k on [23]: 252000 M⁻¹ s⁻¹
6.6 L/kg	30 min	161 mL/min/kg															3.8 L/kg	12 min	220 mL/min/kg	CC(C)[C@@H]1C(=O)N(S(C)(=O)=O)[C@@H]2CCN(C(=O)c3ccc(CCN4CCCCC4)cc3)[C@H]21	
			3.5 L/kg	90%	45%	54 min	4.9 L/kg	488 ng·h/mL	417 ng·h/mL	482 ng·h/mL	217 ng·h/mL	108 min	126 min	48 min	72 min	130 ng/mL				CC(C)[C@@H]1C(=O)N(S(C)(=O)=O)[C@@H]2CCN(C(=O)C3CN(CC(C)(C)C)C3)[C@H]21.Cl	Cmax [18]: 142 ng/mL; Tmax [19]: 45 min; IC50 (Cathepsin G): > 100 µM; IC50 (Chymotrypsinogen A): 31 µM; IC50 (Serine protease 1): > 100 µM; Tmax [20]: 1.8 min; inhibition [21]: 92%; inhibition [22]: 99%; k on [23]: 6310 M⁻¹ s⁻¹
7.6 L/kg	42 min	134 mL/min/kg															3.5 L/kg	12 min	197 mL/min/kg	CCCN(C)Cc1ccc(C(=O)N2CCC3C2C(C(C)C)C(=O)N3S(C)(=O)=O)cc1 (stereo unspecified)	
2.5 L/kg	60 min	28 mL/min/kg															2.9 L/kg	54 min	40 mL/min/kg	CC(C)[C@@H]1C(=O)N(S(C)(=O)=O)[C@@H]2CCN(C(=O)/C=C/CNC3CC3)[C@H]21	
4.3 L/kg	30 min	97 mL/min/kg															3.8 L/kg	30 min	94 mL/min/kg	CC(C)C1C(=O)N(S(C)(=O)=O)C2CCN(C(=O)c3ccc(CNC4CC4)cc3)C12 (stereo unspecified)	
			3.4 L/kg	100%	24%	30 min	2.6 L/kg	286 ng·h/mL	308 ng·h/mL	392 ng·h/mL	93 ng·h/mL	60 min	84 min	24 min	78 min	138 ng/mL				CC(C)[C@@H]1C(=O)N(S(C)(=O)=O)[C@@H]2CCN(C(=O)c3coc(CN4CCCC4)n3)[C@H]21.Cl	Tmax [27]: 1.8 min; Cmax [18]: 147 ng/mL; Tmax [19]: 15 min; IC50 (Cathepsin G): > 100 µM; IC50 (Chymotrypsinogen A): 3 µM; IC50 (Serine protease 1): > 100 µM; Tmax [20]: 1.8 min; inhibition [21]: 100%; inhibition [22]: 100%; k on [23]: 30500 M⁻¹ s⁻¹
3.3 L/kg	120 min	20 mL/min/kg															2.7 L/kg	108 min	19 mL/min/kg	CC(C)C1C(=O)N(S(C)(=O)=O)C2CCN(C(=O)/C=C/CN3CCCCC3)C12 (stereo unspecified)	
4.4 L/kg	18 min	176 mL/min/kg																		CC(C)[C@@H]1C(=O)N(S(C)(=O)=O)[C@@H]2CCN(C(=O)c3ccc(CN(C)C(C)C)c(Br)c3)[C@H]21	
2.9 L/kg	42 min	46 mL/min/kg																		CC(C)C1C(=O)N(S(C)(=O)=O)C2CCN(C(=O)c3ccc(CNC4CC4)nc3)C12 (stereo unspecified)	
			3.5 L/kg	100%	60%	42 min	7.5 L/kg	405 ng·h/mL	430 ng·h/mL	424 ng·h/mL	263 ng·h/mL	90 min	96 min	66 min	48 min	152 ng/mL				CC(C)[C@@H]1C(=O)N(S(C)(=O)=O)[C@@H]2CCN(C(=O)/C=C/CN3CCCCC3)[C@H]21.Cl	Cmax [18]: 232 ng/mL; Tmax [19]: 30 min; IC50 (Cathepsin G): > 100 µM; IC50 (Serine protease 1): > 100 µM; Tmax [20]: 3 min; inhibition [21]: 97%; inhibition [28]: 100%; k on [23]: 6630 M⁻¹ s⁻¹
